Reference: ChEMBL document CHEMBL4340525, “Tumor-Targeted Delivery of 6-Diazo-5-oxo-l-norleucine (DON) Using Substituted Acetylated Lysine Prodrugs” (J Med Chem, 2019)

Tests used:
[1] = Tmax in CES1-deficient C57BL/6 mouse jejunum implanted with mouse EL4 cells assessed as 6-diazo-5-oxo-L-norleucine level at 3.2 mg/kg, sc administered as single dose by LC-MS/MS analysis; format: ADME, organism-based; conditions: in vivo
Summary of the method: (§1)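 Male and female C57BL/6 CES1-/- mice, 6–8 weeks old, carried flank EL4 tumours from SC injection of 1 × 10^6 cells in PBS. Dosing began at about 400 mm3 mean tumour volume. Each mouse got one SC dose of 3.2 mg/kg (1 mg/kg DON equivalent) in ethanol/Tween 80/saline 5:10:85. Plasma, jejunum and tumour were taken at set times, n = 3 per time point. Prodrug and dabsyl-derivatised DON were measured by LC-MS/MS. Noncompartmental analysis: Cmax and Tmax observed, AUClast by log-linear trapezoidal rule.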

[2] = Prodrug conversion in human H69 cells suspended in human plasma assessed as 6-diazo-5-oxo-L-norleucine formation at 20 uM measured after 1 hr by LC-MS/MS analysis; format: ADME, cell-based; conditions: nci-h69, 1 h
Summary of the method: (§2)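 Cells were grown in RPMI 1640 with 10% FBS, washed in DPBS and resuspended in human plasma at 10 million cells/mL. After 5 min preincubation at 37 °C, compound was added at 20 µM final for 1 h. The mix was centrifuged at 10 000g and the washed pellet and plasma were quantified separately. DON was read by LC-MS/MS after dabsyl chloride derivatisation, intact prodrug directly. Standard curves were made in naive cells or plasma.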

[3] = Stability in human plasma assessed as parent compound remaining at 20 uM measured after 1 hr by LC-MS/MS analysis
[4] = (§3) Antiproliferative activity against human P493B cells measured after 72 hrs by CellTiter 96 aqueous one solution cell proliferation assay; format: functional, cell-based
Summary of the method: (§4)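 P493B lymphoma cells seeded at 20 000 cells/well in growth medium. DMSO stocks added as a 1:10 serial dilution, final 0.2% DMSO. Cells grown 72 h with compound, then given CellTiter 96 AQueous reagent for 2 h and read by absorbance at 490 nm. EC50 obtained by nonlinear regression of log-transformed data.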

[5] = species: Homo sapiens; assay: as §3; format: functional, cell-based; summary of the method: as §4
[6] = Stability in swine plasma assessed as parent compound remaining at 20 uM measured after 1 hr by LC-MS/MS analysis; conditions: Sus scrofa, pig
[7] = Tmax in CES1-deficient C57BL/6 mouse plasma implanted with mouse EL4 cells assessed as 6-diazo-5-oxo-L-norleucine level at 3.2 mg/kg, sc administered as single dose by LC-MS/MS analysis; format: ADME, organism-based; conditions: in vivo; summary of the method: as §1
[8] = Cmax in CES1-deficient C57BL/6 mouse plasma implanted with mouse EL4 cells at 3.2 mg/kg, sc administered as single dose by LC-MS/MS analysis; format: ADME, organism-based; set-up: dose 3.2 mg/kg, route subcutaneous; summary of the method: as §1
[9] = Stability of the compound in wild-type C57BL/6 mouse plasma assessed as de-esterification of carboxyl ester measured after 60 mins by HRMS analysis; format: ADME, cell-free; conditions: 1 h
[10] = Cmax in CES1-deficient C57BL/6 mouse plasma implanted with mouse EL4 cells assessed as 6-diazo-5-oxo-L-norleucine level at 3.2 mg/kg, sc administered as single dose by LC-MS/MS analysis; format: ADME, organism-based; set-up: dose 3.2 mg/kg, route subcutaneous; conditions: in vivo; summary of the method: as §1
[11] = AUC (0 to t) in CES1-deficient C57BL/6 mouse tumor implanted with mouse EL4 cells at 3.2 mg/kg, sc administered as single dose by LC-MS/MS analysis; format: ADME, organism-based, Neoplasm; conditions: in vivo; summary of the method: as §1
[12] = Cmax in CES1-deficient C57BL/6 mouse tumor implanted with mouse EL4 cells assessed as 6-diazo-5-oxo-L-norleucine level at 3.2 mg/kg, sc administered as single dose by LC-MS/MS analysis; format: ADME, organism-based, Neoplasm; set-up: dose 3.2 mg/kg, route subcutaneous; conditions: in vivo; summary of the method: as §1
[13] = Cmax in CES1-deficient C57BL/6 mouse jejunum implanted with mouse EL4 cells at 3.2 mg/kg, sc administered as single dose by LC-MS/MS analysis; format: ADME, organism-based; set-up: dose 3.2 mg/kg, route subcutaneous; conditions: in vivo, BLD = below limit of detection; summary of the method: as §1
[14] = Stability of the compound in CES1-deficient C57BL/6 mouse plasma measured after 60 mins by UHPLC-MS analysis; format: ADME, cell-free; conditions: 1 h
[15] = Ratio of AUC (0 to t) in tumor to plasma of CES1-deficient C57BL/6 mouse implanted with mouse EL4 cells assessed as 6-diazo-5-oxo-L-norleucine level at 3.2 mg/kg, sc administered as single dose by LC-MS/MS analysis; format: ADME, organism-based; conditions: tumour
Summary of the method: (§5)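 Tissue-to-tissue ratios of DON AUClast came from noncompartmental analysis. EL4-bearing CES1-/- C57BL/6 mice received one SC dose of 3.2 mg/kg (1 mg/kg DON equivalent) in ethanol/Tween 80/saline 5:10:85. Tumour, jejunum and plasma were sampled over time, n = 3 mice per time point. DON was read by LC-MS/MS after dabsyl chloride derivatisation.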

[16] = AUC (0 to t) in CES1-deficient C57BL/6 mouse plasma implanted with mouse EL4 cells at 3.2 mg/kg, sc administered as single dose by LC-MS/MS analysis; format: ADME, organism-based; summary of the method: as §1
[17] = species: Homo sapiens; assay: Stability of the compound assessed as recombinant human cathepsin L/cathepsin B-mediated compound hydrolysis by measuring parent compound remaining at 1 uM measured after 3 hrs by UHPLC-MS analysis
Summary of the method: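 Compound at 1 µM was incubated at 37 °C with shaking in 50 mM MES pH 6 with 5 mM DTT. Recombinant human enzyme final levels: HDAC2 10 µg/mL, cathepsin B 1 µg/mL, cathepsin L 0.1 µg/mL, alone or cathepsins B+L combined. Aliquots were quenched in methanol with losartan at 0.25, 0.5, 1 and 3 h. Parent remaining by Q-TOF LC-MS.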

[18] = Ratio of AUC (0 to t) in tumor to jejunum of CES1-deficient C57BL/6 mouse implanted with mouse EL4 cells assessed as 6-diazo-5-oxo-L-norleucine level at 3.2 mg/kg, sc administered as single dose by LC-MS/MS analysis; format: ADME, organism-based; conditions: in vivo; summary of the method: as §5
[19] = AUC in CES1-deficient C57BL/6 mouse jejunum implanted with mouse EL4 cells assessed as 6-diazo-5-oxo-L-norleucine level at 3.2 mg/kg, sc administered as single dose by LC-MS/MS analysis; conditions: in vivo
[20] = Stability of the compound in wild-type C57BL/6 mouse plasma measured after 60 mins by UHPLC-MS analysis; format: ADME, cell-free; conditions: 1 h
[21] = Prodrug conversion in human plasma suspended with human H69 cells assessed as 6-diazo-5-oxo-L-norleucine formation at 20 uM measured after 1 hr by LC-MS/MS analysis; format: ADME, cell-free; summary of the method: as §2
[22] = Prodrug conversion in human P493B cells suspended in human plasma assessed as 6-diazo-5-oxo-L-norleucine formation at 20 uM measured after 1 hr by LC-MS/MS analysis; format: ADME, cell-based; summary of the method: as §2
[23] = Tmax in CES1-deficient C57BL/6 mouse tumor implanted with mouse EL4 cells assessed as 6-diazo-5-oxo-L-norleucine level at 3.2 mg/kg, sc administered as single dose by LC-MS/MS analysis; format: ADME, organism-based, Neoplasm; conditions: in vivo; summary of the method: as §1
[24] = Tmax in CES1-deficient C57BL/6 mouse plasma implanted with mouse EL4 cells at 3.2 mg/kg, sc administered as single dose by LC-MS/MS analysis; format: ADME, organism-based; summary of the method: as §1

With `CC(=O)NCCCC[C@H](NC(=O)C12CC3CC(CC(C3)C1)C2)C(=O)N[C@@H](CCC(=O)C=[N+]=[N-])C(=O)OC(C)C` as the compound, how does the Tmax [1] read?
The Tmax was 30 min.

What about the Drug metabolism [2] of the same compound?
The Drug metabolism was 9.95 µM.

And the Stability [3]?
The Stability was 107%.

What about the EC50 [4] of the same compound?
The EC50 was 5 µM.

What about the Activity [5] of the same compound?
The Activity was “Dose-dependent effect”.

And the Stability [6]?
The Stability was 108%.

What about the Tmax [7] of the same compound?
Its Tmax is 30 min.

And the Cmax [8]?
Its Cmax is 820 nM.

What about the Stability [9] of the same compound?
The Stability was “Unstable”.

What about the Cmax [10] of the same compound?
Its Cmax is 440 nM.

What about the AUCt [11] of the same compound?
Its AUCt is 0.03 nmol·h/g.

And the Cmax [12]?
Its Cmax is 1.55 nmol/g.

What about the Cmax [13] of the same compound?
Its Cmax is “Bld”.

What about the Stability [14] of the same compound?
The Stability was “Stable”.

And the “Ratio AUC” value [15]?
The value was 5.

And the AUC(0-t) [16]?
Its AUC(0-t) is 0.4 µM·h.

What about the Stability [17] of the same compound?
Its Stability is 9%.

And the “Ratio AUC” value [18]?
Its value is 11.

What about the AUC [19] of the same compound?
Its AUC is 0.45 nmol·h/g.

What about the Stability [20] of the same compound?
Its Stability is “Unstable”.

What about the Drug metabolism [21] of the same compound?
The Drug metabolism was 0.25 to 0.5 µM.

What about the Drug metabolism [22] of the same compound?
Its Drug metabolism is 8.81 µM.

And the Tmax [23]?
The Tmax was 60 min.

And the Tmax [24]?
The Tmax was 15 min.
